Like-named read-outs stand apart in the source and are kept apart here. Bounds are passed on as bounds.

Series [1] relates to amyloid peptide levels. Conditions: animal models; cited from earlier work.
The subject of series [2] is refractory adult solid tumors. To be noted: cited from earlier work.
The subject of series [3] is children with recurrent CNS tumors. To be noted: 3-days-on/4-days-off schedule; cited from earlier work.
For series [4] the following is noted: children, 3-days-on/4-days-off schedule; cited from earlier work.
Series [5] deals with children with recurrent central nervous system (CNS) malignancies. Conditions: in vivo.
The conditions of series [6]: cited from earlier work; for t1/2: adults.
In series [7] the test system is NOTCH1 cleavage (NICD1) in PBMCs. Nature of the series: NICD1 expression in PBMCs by Western blot. The series is classed as in vivo, human. To be noted: for patients with NICD1 expression decreased from baseline: PBMCs. For orientation: A western blot detects proteins with antibodies after separation by electrophoresis.
Series [8] can be described thus: Plasma pharmacokinetics of weekly MK-0752, dose 1 course 1. In kind it is in vivo. Conditions: human, oral, both dose levels. Put shortly:
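Children with recurrent CNS tumours took oral test compound capsules once weekly at 1,000 or 1,400 mg/m2, in 28-day courses. Heparinised blood was drawn before dose 1 of course 1 and at 1, 2, 3, 6, 8 (±2), 24 (±4) and 48 h after it. Plasma drug was measured by validated LC-MS/MS and analysed non-compartmentally. β came from the last two measurable points, and t1/2 = ln(2)/β.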

Series [9] concerns NOTCH pathway genes. Conditions: healthy adults, once weekly dosing; cited from earlier work.
Series [10] relates to recurrent CNS tumors. To be noted: children, 3-days-on/4-days-off schedule; cited from earlier work.
The test system of series [11] is advanced breast cancer. Conditions: with docetaxel, MK-0752 days 1-3, of 30 evaluable patients; cited from earlier work.
The test system of series [12] is recurrent CNS tumors. Nature of the series: Tumor response in phase I trial of weekly MK-0752. In kind it is in vivo, human. The method, boiled down:
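The oral test compound was given once weekly at 1,000 or 1,400 mg/m2 in 28-day courses, using a rolling-6 design. Disease was assessed at baseline, after course 2 and after every other course thereafter. Patients got up to 6 courses unless disease progressed, and those with stable disease after 6 courses could receive up to 13 more.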

The test system of series [13] is NOTCH. Conditions: adults, weekly administration; cited from earlier work.
Series [14] deals with platinum-resistant ovarian carcinoma xenograft model. To be noted: cited from earlier work.
For series [15], the system named is glioblastoma cell lines. Conditions: combination with Akt inhibitor MK-2206, compared to monotherapy; cited from earlier work.

For `O=C(O)CC[C@H]1CC[C@@](c2cc(F)ccc2F)(S(=O)(=O)c2ccc(Cl)cc2)CC1` [MK-0752], in series [1], the blood-brain barrier penetration result was “penetrate the blood-brain barrier” and the “reduction of amyloid peptide levels” value is on record as 50%. The “duration of CR” value in [2] (one adult patient with anaplastic astrocytoma, 1,800 mg once weekly) was over 1 year. Further, in [2] (one adult patient with glioblastoma multiforme, 4,200 mg once weekly), the “duration of SD” value is given as over 1 year. Further, in series [3], the “dose-limiting toxicity preventing dose escalation beyond 260 mg/m^2” value is “dose-limiting elevations of AST and ALT”; the well-tolerated dose is 260 mg/m^2. Moreover, in [4], the t1/2 was 11.4 h. Besides, in series [5] (human), the ALT increase is given as 2, the AST increase was 2, the Allergic rhinitis is 1 and the Anorexia stood at 1. Further, in series [5] (human), the Diarrhea was determined as 4, the Dizziness is 1, the Dry skin amounted to 1 and the Fatigue is given as 1. In [5] (human), this compound registered a Hyperglycemia of 1, a Hypermagnesemia of 1, a Hypoalbuminemia of 2 and a Hypokalemia of 1. In series [5] (human), the Hypomagenesemia was 2, the Hypophosphatemia came to 2, the Hypotension is listed as 1 and the “Increased Hemoglobin” value worked out at 1. Further, in series [5] (human), the Leukopenia is given as 2, the Nausea is given as 1, the Vomiting was found to be 2 and the “grade 4 toxicities” value is reported as “no grade 4 toxicities”. Also, in series [5], the “Non-dose-limiting grade 3 toxicities” value was “lymphopenia, neutropenia, and anemia”; the “dose-limiting diarrhea and GI toxicity” value was “not observed”. Also, the peak concentration (Cmax) in series [6] (adults receiving 1,800 mg (~1,040 mg/m^2) weekly) is 84.2 µg/mL. Further, the t1/2 in series [6] (weekly 1,800 mg (~1,040 mg/m^2)) is 13.8 h. Further, in [6] (weekly 2,400 mg (~1,400 mg/m^2)), the t1/2 is 16.2 h. The “change in NICD expression in PBMCs” value in [7] (24 hours after the higher dose (1,400 mg)) is “dose-dependent decrease”. Besides, the “patients with NICD1 expression decreased from baseline” value in series [7] (24 hours post MK-0752, 1,000 and 1,400 mg/m^2) was 6 of 7. Also, the “patients with NICD1 expression decreased from baseline” value in series [7] (24 hours post MK-0752, treated at 1,400 mg/m^2 (n=3)) is listed as “all three”. This compound also gave a half-life in [8] (median t1/2, all 10 patients) of 21.7 h. In addition, in [8] (t1/2 (range), all 10 patients), the half-life was in the range of 9.8 to 42.2 h. In addition, the “duration of decreased expression of NOTCH pathway genes” value in [9] was “at least 96 hours”. The “evaluable patients with prolonged SD (3 and 4 cycles)” value in series [10] is recorded as 2 of 17. In [11], the “patients with PR” value is 9 and the “patients with SD” value is 11. In series [12] (all evaluable patients, weekly schedule), the “patients with prolonged SD (6 and 10 cycles)” value is listed as 2 of 9. For the same compound, the objective responses result in series [12] (weekly 1,000 and 1,400 mg/m^2) is “No objective responses”. Moreover, in series [13], the “dose achieving target inhibition” value is recorded as 3,200 mg.

For `O=S1(=O)N[C@@]2(CN1CC(F)(F)F)[C@@H]1CC[C@H]2Cc2ccc(/C=C/CN3CCC(C(F)(F)F)CC3)cc2C1` [MRK003], in series [14], the “combination effect with paclitaxel” value is given as “synergy”. In addition, the “effect of combination on migratory and invasive potential of glioblastoma” value in [15] is on record as “synergistic inhibition”.

A word on the Cmax: it is the maximum level reached in the sampled fluid or tissue. The half-life is how long it takes for the measured level to halve.
